The test system of data set [1] is Trypanosoma brucei. The data set is described as follows: Antitrypanosomal activity against Trypanosoma brucei Lister 427 bloodstream form assessed as parasite growth inhibition at 50 uM after 72 hrs by SYBR Green assay relative to control. Format: functional. The note with it: Lister 427, 72 h, read-out: GI.
Data set [2] concerns Leishmania infantum. The data set is described as follows: Antileishmanial activity against Leishmania infantum amastigote form assessed as parasite growth inhibition at 50 uM after 72 hrs by steady-Glo reagent based assay relative to control. Format: functional. In a few lines:
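Intramacrophage L. infantum amastigotes in THP-1-derived macrophages, tested at 50 μM or in dose-response. Plates held 72 h at 37 °C, 5% CO2. Medium was replaced by PBS, macrophages lysed, and parasites read by Steady-Glo luminescence. High-content imaging gave host cell number, infection ratio (infected/total cells) and parasites per infected cell. Values are means of at least two independent experiments.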

Data set [3] concerns Trypanosoma cruzi. The data set is described as follows: Antitrypanosomal activity against Trypanosoma cruzi amastigote form infected in human U2OS cells assessed as parasite growth inhibition at 50 uM after 72 hrs relative to control. It counts as functional. The note with it: read-out: GI. In a few lines: (§1)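 U2OS monolayers grown for 24 h, then infected with tissue-derived trypomastigotes of T. cruzi Y strain. Compounds were added 24 h after infection at 50 μM (single-point) or in dose-response, with 72 h exposure. Plates were fixed, stained and analysed by high-content imaging; activity was normalized to infected and non-infected controls. Means of at least two experiments; benznidazole as reference.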

The test system of data set [4] is Trypanosoma brucei. The data set is described as follows: Antitrypanosomal activity against Trypanosoma brucei Lister 427 bloodstream form after 72 hrs by SYBR Green assay. Format: functional, organism-based. The note with it: Lister 427, 72 h.
For data set [5], the system named is Trypanosoma cruzi. The data set is described as follows: Antitrypanosomal activity against Trypanosoma cruzi amastigote form infected in human U2OS cells assessed as parasite growth inhibition after 72 hrs. It counts as functional, organism-based. In a few lines:
as §1

Data set [6] relates to Trypanosoma brucei. The data set is described as follows: Antitrypanosomal activity against Trypanosoma brucei Lister 427 bloodstream form at 10 uM after 72 hrs by resazurin dye-based assay relative to control. It counts as functional. On the technique in general: Alamar Blue is a resazurin reagent that responds to reducing activity.
Data set [7] deals with Trypanosoma brucei. The data set is described as follows: Potentiation of methotrexate-induced antitrypanosomal activity against Trypanosoma brucei Lister 427 bloodstream form at 10 uM after 72 hrs by resazurin dye-based assay relative to control. Format: functional.
Data set [8] concerns the target T1, CYP1A2 (Homo sapiens, UniProt P05177).
T1 sequence (P05177 whole entry): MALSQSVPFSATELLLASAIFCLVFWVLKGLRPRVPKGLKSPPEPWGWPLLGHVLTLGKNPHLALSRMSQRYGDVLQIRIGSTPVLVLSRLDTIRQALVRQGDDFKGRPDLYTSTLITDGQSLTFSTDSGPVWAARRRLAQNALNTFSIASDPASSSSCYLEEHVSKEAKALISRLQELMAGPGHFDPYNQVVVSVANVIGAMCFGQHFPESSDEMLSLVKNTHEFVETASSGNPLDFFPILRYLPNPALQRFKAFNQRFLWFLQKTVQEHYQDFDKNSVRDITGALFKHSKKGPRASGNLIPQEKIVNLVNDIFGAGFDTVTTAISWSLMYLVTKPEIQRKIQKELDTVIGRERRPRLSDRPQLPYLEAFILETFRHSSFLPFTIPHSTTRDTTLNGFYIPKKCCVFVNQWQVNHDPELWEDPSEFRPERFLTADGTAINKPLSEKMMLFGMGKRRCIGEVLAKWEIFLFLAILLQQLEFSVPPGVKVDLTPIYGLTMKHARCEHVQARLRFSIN
The data set is described as follows: Inhibition of human microsomal CYP1A2 expressed in baculovirus infected BTI-TN-5B1-4 cells at 10 uM incubated for 30 mins by luciferase assay relative to control. Format: ADME. The procedure, abridged:
(§2)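 CYP1A2, 2C9, 2C19, 2D6 and 3A4 in microsomes from baculovirus-infected insect cells, each with a P450-Glo luminogenic substrate. Inhibition read as loss of light; single-point at 10 μM, triplicate.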

The subject of data set [9] is Trypanosoma brucei. The data set is described as follows: Antitrypanosomal activity against Trypanosoma brucei Lister 427 bloodstream form after 72 hrs by resazurin dye-based assay. It counts as functional, organism-based. The following applies: Lister 427, 72 h.
Data set [10] deals with Trypanosoma brucei. The data set is described as follows: Potentiation of methotrexate-induced antitrypanosomal activity against Trypanosoma brucei Lister 427 bloodstream form assessed as combination index at EC50 after 72 hrs by resazurin dye-based assay. Format: functional.
For data set [11], the system named is Trypanosoma brucei. The data set is described as follows: Potentiation of methotrexate-induced antitrypanosomal activity against Trypanosoma brucei Lister 427 bloodstream form assessed as dose reduction index for compound at EC50 after 72 hrs by resazurin dye-based assay. It counts as functional.
In data set [12] the target is hERG (KCNH2) (Homo sapiens, UniProt Q12809). The data set is described as follows: Inhibition of human ERG at 10 uM incubated for 2 hrs by fluorescence polarisation assay relative to control.
hERG (KCNH2), sequence (Q12809 whole entry): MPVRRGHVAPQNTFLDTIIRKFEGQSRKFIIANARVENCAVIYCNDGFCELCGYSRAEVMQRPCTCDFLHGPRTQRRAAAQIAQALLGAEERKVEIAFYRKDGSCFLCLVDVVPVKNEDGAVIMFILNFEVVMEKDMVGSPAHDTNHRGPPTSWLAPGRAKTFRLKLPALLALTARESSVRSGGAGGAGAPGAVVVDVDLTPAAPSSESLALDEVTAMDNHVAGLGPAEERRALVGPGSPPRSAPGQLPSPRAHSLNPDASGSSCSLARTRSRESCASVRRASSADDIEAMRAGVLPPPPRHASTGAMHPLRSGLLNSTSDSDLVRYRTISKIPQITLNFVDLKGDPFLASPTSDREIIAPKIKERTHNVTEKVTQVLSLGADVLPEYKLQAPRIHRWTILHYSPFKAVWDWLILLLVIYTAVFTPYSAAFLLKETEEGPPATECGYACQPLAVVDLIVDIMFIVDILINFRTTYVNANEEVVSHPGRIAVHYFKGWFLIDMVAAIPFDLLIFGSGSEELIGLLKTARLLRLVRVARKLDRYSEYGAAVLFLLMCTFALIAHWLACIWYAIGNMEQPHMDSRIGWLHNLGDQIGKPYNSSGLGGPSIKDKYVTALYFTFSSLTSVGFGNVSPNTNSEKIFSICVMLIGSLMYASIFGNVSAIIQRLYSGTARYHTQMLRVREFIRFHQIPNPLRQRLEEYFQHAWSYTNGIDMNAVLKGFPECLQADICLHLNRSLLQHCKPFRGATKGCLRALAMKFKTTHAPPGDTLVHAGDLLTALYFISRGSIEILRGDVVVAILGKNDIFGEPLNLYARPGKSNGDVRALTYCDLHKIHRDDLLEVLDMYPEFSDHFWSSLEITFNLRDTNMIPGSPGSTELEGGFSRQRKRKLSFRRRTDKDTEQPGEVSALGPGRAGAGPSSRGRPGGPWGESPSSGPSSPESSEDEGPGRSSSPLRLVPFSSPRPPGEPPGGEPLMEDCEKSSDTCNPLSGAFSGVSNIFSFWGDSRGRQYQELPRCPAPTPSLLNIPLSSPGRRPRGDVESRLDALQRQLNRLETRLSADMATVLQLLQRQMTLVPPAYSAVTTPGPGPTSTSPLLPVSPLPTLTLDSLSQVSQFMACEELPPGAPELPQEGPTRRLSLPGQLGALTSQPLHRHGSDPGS
The target in data set [13] is CYP2C9 (Homo sapiens, UniProt P11712). The data set is described as follows: Inhibition of human microsomal CYP2C9 expressed in baculovirus infected BTI-TN-5B1-4 cells at 10 uM incubated for 30 mins by luciferase assay relative to control. Format: ADME. In a few lines:
as §2

The target in data set [14] is CYP2D6 (Homo sapiens, UniProt P10635). The data set is described as follows: Inhibition of human microsomal CYP2D6 expressed in baculovirus infected BTI-TN-5B1-4 cells at 10 uM incubated for 30 mins by luciferase assay relative to control. Format: ADME. The procedure, abridged:
as §2

Data set [15] concerns the target CYP3A4 (Homo sapiens, UniProt P08684). The data set is described as follows: Inhibition of human microsomal CYP3A4 expressed in baculovirus infected BTI-TN-5B1-4 cells at 10 uM incubated for 30 mins by luciferase assay relative to control. Format: ADME. In a few lines:
as §2

Data set [16] addresses Aurora kinase B (Homo sapiens, UniProt Q96GD4). The data set is described as follows: Inhibition of recombinant full-length human aurora B kinase expressed in baculovirus system at 10 uM using MBP as substrate incubated for 45 mins by ADP-glo kinase assay. The following applies: probe MBP. In a few lines:
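Aurora B activity measured as ADP formation via coupled luciferase ADP-Glo luminescence; single-point at 10 μM, triplicate.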
(In general: ADP-Glo first removes unused ATP, then detects ADP through luciferase.)

The nature of data set [17]: Cytotoxicity against human THP1 cells assessed as viable cells at 100 uM after 72 hrs by MTT assay relative to control. It counts as cell-based, THP-1. The following applies: read-out: Activity. In a few lines: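 THP-1-derived macrophages exposed to compounds for 72 h, tested at 100 μM or in dose-response; viability read by MTT colorimetric assay.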
In general terms: Tetrazolium dyes change colour on reduction, which living cells bring about.

Data set [18] can be described thus: Cytotoxicity against human U2OS cells assessed as viable cells at 50 uM after 72 hrs by MTT assay relative to control. Format: cell-based. The note with it: read-out: Activity.
Data set [19] can be described thus: Selectivity index, ratio of CC50 for human A549 cells to EC50 for Trypanosoma brucei Lister 427 bloodstream form. The note with it: read-out: Ratio CC50/EC50. Format: toxicity. In a few lines: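 Selectivity index = CC50 in the human host or cytotoxicity cell line divided by parasite EC50.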
Data set [20] has as its target T2, Pteridine reductase 1 (Leishmania major) (UniProt Q01782).
T2 sequence (whole entry): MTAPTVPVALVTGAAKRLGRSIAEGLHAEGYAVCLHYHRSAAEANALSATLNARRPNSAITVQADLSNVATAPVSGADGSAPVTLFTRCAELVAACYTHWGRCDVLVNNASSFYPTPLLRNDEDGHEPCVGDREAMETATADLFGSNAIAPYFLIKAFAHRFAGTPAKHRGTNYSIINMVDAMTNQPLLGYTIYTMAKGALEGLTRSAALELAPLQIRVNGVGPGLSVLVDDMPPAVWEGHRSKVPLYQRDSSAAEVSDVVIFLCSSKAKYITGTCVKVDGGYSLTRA
The data set is described as follows: Inhibition of Leishmania major PTR1 at 50 uM using H2B as substrate in presence of NADPH by photometric analysis relative to control.

Data set [21] can be described thus: Cytotoxicity against human A549 cells assessed as growth inhibition at 10 uM after 48 hrs by CellTiter-Glo assay relative to control; values are per cent of control. The note with it: A549 cells.

Experimental findings from ChEMBL document CHEMBL4196006, “Aryl thiosemicarbazones for the treatment of trypanosomatidic infections” (Eur J Med Chem, 2018) are described below.

The source made the active and inactive calls. The rule behind the calls is not given here.

CYP3A4, sequence (P08684 whole entry): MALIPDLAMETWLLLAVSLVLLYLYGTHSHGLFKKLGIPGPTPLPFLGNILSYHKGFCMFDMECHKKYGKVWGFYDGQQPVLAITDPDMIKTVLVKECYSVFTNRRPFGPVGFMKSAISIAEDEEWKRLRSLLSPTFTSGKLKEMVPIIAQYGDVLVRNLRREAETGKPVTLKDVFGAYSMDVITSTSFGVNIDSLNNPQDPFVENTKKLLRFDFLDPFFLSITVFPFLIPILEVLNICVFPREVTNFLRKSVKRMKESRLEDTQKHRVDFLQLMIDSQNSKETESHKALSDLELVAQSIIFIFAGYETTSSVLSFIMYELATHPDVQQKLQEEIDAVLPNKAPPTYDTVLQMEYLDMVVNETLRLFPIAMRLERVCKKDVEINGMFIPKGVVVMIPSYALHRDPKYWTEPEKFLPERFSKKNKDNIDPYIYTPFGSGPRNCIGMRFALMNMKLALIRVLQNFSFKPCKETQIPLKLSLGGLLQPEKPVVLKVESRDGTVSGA
Aurora kinase B, sequence (Q96GD4 whole entry): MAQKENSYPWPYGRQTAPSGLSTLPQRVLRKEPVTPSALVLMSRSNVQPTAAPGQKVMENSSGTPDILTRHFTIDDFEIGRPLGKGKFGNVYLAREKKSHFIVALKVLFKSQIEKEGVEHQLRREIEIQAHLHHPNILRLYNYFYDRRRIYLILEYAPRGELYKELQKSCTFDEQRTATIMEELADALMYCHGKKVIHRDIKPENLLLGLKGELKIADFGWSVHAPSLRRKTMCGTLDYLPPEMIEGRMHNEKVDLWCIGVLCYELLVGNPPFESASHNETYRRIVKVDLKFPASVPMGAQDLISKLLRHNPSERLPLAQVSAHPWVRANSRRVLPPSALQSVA
CYP2D6, sequence (P10635 whole entry): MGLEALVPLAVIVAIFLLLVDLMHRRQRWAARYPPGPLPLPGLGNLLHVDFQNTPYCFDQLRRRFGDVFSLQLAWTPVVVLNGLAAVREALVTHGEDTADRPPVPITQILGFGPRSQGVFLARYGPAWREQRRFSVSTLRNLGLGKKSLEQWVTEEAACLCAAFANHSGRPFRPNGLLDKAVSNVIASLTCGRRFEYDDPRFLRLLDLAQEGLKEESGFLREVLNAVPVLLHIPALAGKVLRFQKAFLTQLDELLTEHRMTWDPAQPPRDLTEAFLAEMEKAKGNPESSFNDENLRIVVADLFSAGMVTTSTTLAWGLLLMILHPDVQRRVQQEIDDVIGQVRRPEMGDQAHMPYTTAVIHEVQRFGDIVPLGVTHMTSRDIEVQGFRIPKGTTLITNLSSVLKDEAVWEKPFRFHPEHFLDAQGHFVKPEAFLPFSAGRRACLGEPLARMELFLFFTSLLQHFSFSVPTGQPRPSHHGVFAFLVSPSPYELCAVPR
CYP2C9, sequence (P11712 whole entry): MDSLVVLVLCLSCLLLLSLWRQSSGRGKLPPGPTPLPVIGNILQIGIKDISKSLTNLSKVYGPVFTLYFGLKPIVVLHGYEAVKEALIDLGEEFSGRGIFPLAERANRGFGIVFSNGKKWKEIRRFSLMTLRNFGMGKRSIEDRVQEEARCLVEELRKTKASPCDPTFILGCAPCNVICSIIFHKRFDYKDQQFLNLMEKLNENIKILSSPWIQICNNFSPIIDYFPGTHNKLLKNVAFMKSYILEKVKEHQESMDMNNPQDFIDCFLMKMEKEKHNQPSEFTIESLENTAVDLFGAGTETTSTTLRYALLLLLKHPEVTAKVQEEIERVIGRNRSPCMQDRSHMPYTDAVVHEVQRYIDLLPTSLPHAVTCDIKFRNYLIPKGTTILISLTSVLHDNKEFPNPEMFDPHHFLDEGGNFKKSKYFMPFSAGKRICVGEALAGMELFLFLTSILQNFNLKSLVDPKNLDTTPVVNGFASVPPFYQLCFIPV

By EC50 is commonly meant the concentration at which the effect is half-maximal. A word on the inhibition: it is the change of the read-out against control, counted positive when it falls. On to `COc1ccc(-c2cccc(/C=N/NC(N)=S)c2)cc1OC`, for which the inhibition of growth at 50 µM is 93.9% in [1] and 82.4% in data set [3]. Also, the “growth inhibition (GI)” value in data set [2] was “inactive”. For the same molecule, the values for the EC50 in [4], in data set [5] and in data set [9] were 7.45 µM, 29.5 µM and 4.72 µM, respectively. For the same molecule, the Activity in data set [6] is listed as 98.83%; in data set [7], 99.67%. Further, the inhibition at 0.5 h, 10 µM is 64.7% in data set [8], 56.8% in data set [13], 29.2% in [14] and -2.53% in [15]. Besides, the CI in data set [10] is 0.28. Besides, the Activity_index in data set [11] was 7.94. Moreover, the inhibition at 2 h, 10 µM in data set [12] is 22.4%. The inhibition at 0.75 h, 10 µM in [16] was -2.55%. The viability at 72 h, 100 µM in data set [17] is 40.9%. The viability at 72 h, 50 µM in data set [18] came to 26.7%. Moreover, the selectivity ratio in data set [19] turned out to be 7. In [20], the inhibition was found to be 4.76%. Further, in data set [21], the cell growth (% of control) at 48 h, 10 µM is 90.5%.

With `NC(=S)N/N=C/c1ccc(OCc2ccc(Cl)c(Cl)c2)cc1`, the figures for the inhibition of growth at 50 µM in data set [1], in data set [2] (read-out: GI) and in data set [3] were 100%, 80.5% and 80.5%, respectively. Moreover, the figures for the EC50 in data set [4], in data set [5] and in data set [9] were 2.31 µM, 1.31 µM and 0.44 µM, respectively. In addition, the Activity in [6] is 99.83%; in data set [7], 99.67%. For the same molecule, the inhibition at 0.5 h, 10 µM in data set [8] was determined as 26.8%; in data set [13], 18.9%; in [14], 39.3%; in data set [15], 10.6%. Also, the CI in data set [10] is given as 0.41. The Activity_index in data set [11] came out at 3.84. The inhibition at 2 h, 10 µM in data set [12] turned out to be 2.4%. In addition, the inhibition at 0.75 h, 10 µM in data set [16] is -6.24%. Further, the viability at 72 h, 100 µM in [17] came out at 38.8%. Besides, in [18], the viability at 72 h, 50 µM was found to be 65.5%. Moreover, the selectivity ratio in data set [19] was found to be 8. In data set [20], the inhibition turned out to be 0.59%. In addition, the cell growth (% of control) at 48 h, 10 µM in [21] was determined as 72.5%.
